{
  "source": "ChEMBL document CHEMBL1132965",
  "about": "“Inhibition of Grb2 SH2 domain binding by non-phosphate-containing ligands. 2. 4-(2-Malonyl)phenylalanine as a potent phosphotyrosyl mimetic” (J Med Chem, 2000)",
  "data": [
    {"biological_target": "Growth factor receptor-bound protein 2 (Homo sapiens, UniProt P62993)", "sequence (P62993 whole entry, the tested form may be a part)": "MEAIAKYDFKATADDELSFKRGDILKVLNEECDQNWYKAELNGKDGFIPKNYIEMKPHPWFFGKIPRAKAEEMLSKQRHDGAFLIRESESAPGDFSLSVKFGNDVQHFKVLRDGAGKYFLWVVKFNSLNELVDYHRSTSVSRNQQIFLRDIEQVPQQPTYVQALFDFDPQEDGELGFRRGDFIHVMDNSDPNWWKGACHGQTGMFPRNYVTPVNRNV", "experiment": "Inhibition of Growth factor receptor bound protein 2 binding by ELISA assay method", "outline": "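Recombinant purified Grb2 SH2-GST fusion protein preincubated with serial inhibitor dilutions, then added to wells coated overnight with biotinylated Shc-derived phosphopeptide (20 ng/mL); blocking with 5% BSA in TBS, washes with 0.1% BSA/TBS. Bound protein detected with anti-GST antibody plus alkaline phosphatase-conjugated goat anti-mouse antibody, p-nitrophenyl phosphate colorimetric read-out. IC50 from serial dilutions, each concentration in triplicate.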", "units": {"IC50": "nM"}, "values": [
      {"smiles": "CC(=O)N[C@@H](Cc1ccc(OC(C(=O)O)C(=O)O)cc1)C(=O)NC1(C(=O)N[C@@H](CC(N)=O)C(=O)NCCCc2cccc3ccccc23)CCCCC1", "IC50": 2750},
      {"smiles": "NC(=O)C[C@H](NC(=O)C1(NC(=O)[C@H](Cc2ccc(OC(C(=O)O)C(=O)O)cc2)NC(=O)C(=O)O)CCCCC1)C(=O)NCCCc1cccc2ccccc12", "IC50": 1100},
      {"smiles": "NC(=O)C[C@H](NC(=O)C1(NC(=O)[C@H](Cc2ccc(CP(=O)(O)O)cc2)NC(=O)C(=O)O)CCCCC1)C(=O)NCCCc1cccc2ccccc12", "IC50": 50},
      {"smiles": "NC(=O)C[C@H](NC(=O)C1(NC(=O)[C@H](Cc2ccc(OCC(=O)O)cc2)NC(=O)C(=O)O)CCCCC1)C(=O)NCCCc1cccc2ccccc12", "IC50": 19000},
      {"smiles": "CC(=O)N[C@@H](Cc1ccc(C(F)(C(=O)O)C(=O)O)cc1)C(=O)NC1(C(=O)N[C@@H](CC(N)=O)C(=O)NCCCc2cccc3ccccc23)CCCCC1", "IC50": 680},
      {"smiles": "CC(=O)N[C@@H](Cc1ccc(C(C(=O)O)C(=O)O)cc1)C(=O)NC1(C(=O)N[C@@H](CC(N)=O)C(=O)NCCCc2cccc3ccccc23)CCCCC1", "IC50": 160},
      {"smiles": "NC(=O)C[C@H](NC(=O)C1(NC(=O)[C@H](Cc2ccc(C(F)(C(=O)O)C(=O)O)cc2)NC(=O)C(=O)O)CCCCC1)C(=O)NCCCc1cccc2ccccc12", "IC50": 170},
      {"smiles": "NC(=O)C[C@H](NC(=O)C1(NC(=O)[C@H](Cc2ccc(CC(=O)O)cc2)NC(=O)C(=O)O)CCCCC1)C(=O)NCCCc1cccc2ccccc12", "IC50": 1000},
      {"smiles": "CC(=O)N[C@@H](Cc1ccc(CP(=O)(O)O)cc1)C(=O)NC1(C(=O)N[C@@H](CC(N)=O)C(=O)NCCCc2cccc3ccccc23)CCCCC1", "IC50": 20},
      {"smiles": "Cc1ccc2c(ccn2CCCNC(=O)[C@H](CC(N)=O)NC(=O)C2(NC(=O)[C@H](Cc3ccc(CP(=O)(O)O)cc3)NC(=O)C(=O)O)CCCCC2)c1", "IC50": 2},
      {"smiles": "CC(=O)N[C@@H](Cc1ccc(CP(=O)(O)O)cc1)C(=O)NC1(C(=O)N[C@@H](CC(N)=O)C(=O)NCCCn2ccc3cc(C)ccc32)CCCCC1", "IC50": 4},
      {"smiles": "CC(=O)N[C@@H](Cc1ccc(OCC(=O)O)cc1)C(=O)NC1(C(=O)N[C@@H](CC(N)=O)C(=O)NCCCc2cccc3ccccc23)CCCCC1", "IC50": 68000},
      {"smiles": "CC(=O)N[C@@H](Cc1ccc(C(C(=O)O)C(=O)O)cc1)C(=O)NC1(C(=O)N[C@@H](CC(N)=O)C(=O)NCCCn2ccc3cc(C)ccc32)CCCCC1", "IC50": 12},
      {"smiles": "NC(=O)C[C@H](NC(=O)C1(NC(=O)[C@H](Cc2ccc(C(C(=O)O)C(=O)O)cc2)NC(=O)C(=O)O)CCCCC1)C(=O)NCCCc1cccc2ccccc12", "IC50": 70},
      {"smiles": "Cc1ccc2c(ccn2CCCNC(=O)[C@H](CC(N)=O)NC(=O)C2(NC(=O)[C@H](Cc3ccc(C(C(=O)O)C(=O)O)cc3)NC(=O)C(=O)O)CCCCC2)c1", "IC50": 8},
      {"smiles": "CC(=O)N[C@@H](Cc1ccc(CC(=O)O)cc1)C(=O)NC1(C(=O)N[C@@H](CC(N)=O)C(=O)NCCCc2cccc3ccccc23)CCCCC1", "IC50": 6400}
    ]}
  ]
}
